HTR2A ag: mouse HTR2A agonism via beta-arrestin recruitment | P35363 | CHO-K1 mHTR2A beta-arrestin complementation, luminescence; percent of 30 µM serotonin response | activation, % at 7.6 µM | 360,000 tested, 0.66% active;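 active means activation above a run cutoff, the mean activation of all tested compounds plus 3 SD, cut at about 14% in these data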;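 further: 0% = plate median of compound wells and 100% = 30 µM serotonin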
Target sequence (P35363 whole entry, looked up): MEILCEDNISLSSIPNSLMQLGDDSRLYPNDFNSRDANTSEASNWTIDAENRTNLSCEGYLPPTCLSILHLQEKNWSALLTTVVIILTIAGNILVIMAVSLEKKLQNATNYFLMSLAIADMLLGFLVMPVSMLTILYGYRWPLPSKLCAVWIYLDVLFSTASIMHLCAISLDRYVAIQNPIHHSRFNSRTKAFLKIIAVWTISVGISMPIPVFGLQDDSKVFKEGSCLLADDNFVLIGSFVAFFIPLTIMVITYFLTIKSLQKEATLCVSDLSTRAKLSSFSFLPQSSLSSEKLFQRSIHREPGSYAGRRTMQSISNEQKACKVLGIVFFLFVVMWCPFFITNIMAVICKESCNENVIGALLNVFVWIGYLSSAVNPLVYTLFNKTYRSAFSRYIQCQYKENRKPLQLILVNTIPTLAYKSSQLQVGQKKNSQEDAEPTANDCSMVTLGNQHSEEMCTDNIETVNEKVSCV
NTR1 agonist: NTR1 (human) agonism; AID 493036; 330,000 tested, 0.17% active; activation, % at 20 µM; NTR1-U2OS beta-arrestin-GFP spot imaging, agonist mode;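 active means activation at or above 40% of the spot to cytoplasm intensity ratio, with at least 20 cells analyzed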;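 further: 0% = DMSO without peptide and 100% = 100 nM NTR1 peptide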
PREPL inh: human PREPL enzyme inhibition. 320,000 tested, 0.68% active. inhibition, % at 5.96 µM. Q4J6C6. recombinant PREPL, fluorescence polarization activity-based probe; in the data active means inhibition above about 43%;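 further: 0% = enzyme with DMSO and 100% = wells lacking enzyme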
MC4R ag barr: activates human MC4R beta-arrestin recruitment; activation, % at 8.9 µM; U2OS MC4R beta-arrestin complementation, luminescence; percent of melanotan II response, DMSO zero; 360,000 tested, 0.98% active; P32245;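 active means activation above a per-plate cutoff, the mean activation of sample wells on that plate plus 3 SD, cut at about 8% in these data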
Lipid droplet: hepatic lipid droplet formation modulation | 240,000 tested, 0.4% active | inhibition, % at 6.5 µM | AML12 mouse hepatocytes, oleate lipid droplets, BODIPY imaging | AID 1656;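 active means lipid droplet intensity inhibited by at least 50%, with more than 500 cells counted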
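Technique: fluorescence imaging, 20x objective, two fields per well / Assay system: AML12 hepatocytes (mouse) / Measure: % inhibition of lipid droplet signal / Doses: 6.5 µM single-point dosing / Incubation: overnight exposure / Reagent: 100 µM oleic acid challenge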
MC4R antagonist: human MC4R antagonism in cAMP assay; AID 540295; MC4R-expressing cells, MTII-stimulated cAMP, LANCE TR-FRET; 360,000 tested, 0.48% active; inhibition, % at 6.5 µM;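 active means inhibition above its plate's cutoff, the mean of tested wells on that plate plus 3 SD, cut at about 29% in these data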;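 further: 0% = Melanotan II alone and 100% = Melanotan II plus saturating MCL0020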
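Test system: U2OS cells stably expressing human melanocortin 4 receptor (MC4R); also added: Melanotan II challenge; compound: 6.5 µM single dose; timing: 30-min compound preincubation, 1-h Melanotan II challenge, 1-h detection, room temperature; signal: Eu-cAMP/anti-cAMP TR-FRET, emission 671 nm; repeats: one well per compound, no replicates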
MC4R barr conf: human MC4R beta-arrestin agonism confirmation; shares compounds with MC4R ag barr; U2OS MC4R beta-arrestin recruitment, luminescence; scaled DMSO 0%, Melanotan II 100%; activation, % at 8.9 µM; 2,400 tested, 31% active;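 active means mean activation across replicates above the hit cutoff set in the earlier primary screen, cut at about 8% in these data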
MOR DOR agonist: activates mu-delta opioid heterodimer, MC4R agonist counter-screen; shares compounds with MC4R ag barr; U2OS PathHunter beta-arrestin, beta-gal luminescence; percent of deltorphin B response, DMSO zero; activation, % at 9.2 µM; 2,400 tested, 5.8% active; AID 602194;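 active means mean activation across replicates exceeds the hit threshold derived in the earlier primary screen, cut at about 18% in these data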;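 further: 100% = deltorphin B at 0.9 µM final and 0% = DMSO alone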
* marks the source's active call; other numbers are inactive results; nt = no result shown. Compounds with a hit are over-represented: about 2.7% of the library has one in this group of screens.

SMILES	HTR2A ag	NTR1 agonist	PREPL inh	MC4R ag barr	Lipid droplet	MC4R antagonist	MC4R barr conf	MOR DOR agonist
NC(=O)Cc1nc(-c2ccc(Br)cc2)cs1	4.1	-0.4	-7.6	0.3	1.2	9.4	nt	nt
OC(Cc1cccc(C=NN2CCOCC2)n1)(C(F)(F)F)C(F)(F)F	1.9	nt	nt	-0.7	nt	-3.4	nt	nt
Cc1c(C)c2ccc(OCC(=O)NCCc3c[nH]c4ccccc34)cc2oc1=O	-0.8	nt	nt	3.1	nt	0.5	nt	nt
CCOc1cc(C(=O)Nc2ccc3c(c2)OCO3)ccc1OCCOc1ccccc1Cl	3.5	0.2	27.5	10.0*	-1.1	1.5	12.2*	6.2
Cc1c(NC(=S)NC(=O)c2ccccc2)c(=O)n(-c2ccccc2)n1C	0.9	0.3	1.0	-1.1	nt	-2.8	nt	nt
CCCCN(C)CCCNC(=O)c1cn(C)c2ccc(S(=O)(=O)N(C)C3CCCCC3)cc2c1=O	3.7	-0.3	5.4	-4.3	2.3	0.3	nt	nt
Cc1c(C(=O)NC2CCCc3ccccc32)oc2ccc(S(=O)(=O)N3CCCC3)cc12 (stereo unspecified)	-3.7	5.1	-2.3	14.2*	-1.1	17.0	4.0	3.6
O=C(CCN1C(=O)/C(=C/c2ccccc2)SC1=S)N[C@@H](CO)Cc1ccccc1	-4.4	12.4	14.0	18.6*	-0.7	6.2	-1.6	3.6
COc1cccc(-c2sc3ccccc3c2-c2ccc(OCCN(C)C)cc2)c1	-5.0	11.2	2.9	29.2*	nt	7.9	56.3*	17.0
Cc1cc(OC(C)C(=O)NCc2ccccn2)c2c(C)c(Cc3ccccc3)c(=O)oc2c1 (stereo unspecified)	4.7	6.6	-1.1	10.6*	-2.0	11.5	1.0	2.5
O=[N+]([O-])c1cc(-c2nnc(Nc3ccccc3)c3ccccc23)ccc1N1CCOCC1	11.2	5.4	8.4	-1.2	-6.0	0.2	nt	nt
Cc1ccccc1NC(=O)c1cc2c(=O)n3cccc(C)c3nc2s1	7.0	2.4	-8.2	19.4*	-12.1	8.0	4.5	7.8
O=C(NCC1CCN(Cc2ccccc2)CC1)[C@H]1O[C@@H](n2ccc(=O)[nH]c2=O)[C@H](O)[C@@H]1O	7.0	nt	nt	nt	nt	nt	nt	nt
CCOC(=O)c1c(NC(=O)CSc2nnc(CNC(=O)c3ccco3)n2C)sc2c1CCC2	-1.6	1.5	11.7	-0.6	nt	6.0	nt	nt
Cc1cc(CSc2ccccc2)ccc1NC(=O)c1ccc(Cl)c([N+](=O)[O-])c1	-4.8	-3.7	8.2	21.6*	nt	10.9	2.9	5.2
Cc1ccc(Oc2nnc(-c3ccccc3)cc2C#N)cc1	3.5	5.2	-4.6	27.4*	nt	6.3	4.8	9.0
N#Cc1c(-c2ccccc2)c(C#N)c2nc3ccccc3n2c1N	7.8	7.9	4.0	11.0*	-16.0	7.8	0.9	4.1
O=c1c(-c2ccc(Oc3ccccc3)cc2)[n+]([O-])c2ccccc2n1OCc1ccccn1	0.9	-0.4	1.8	-0.6	3.2	16.7	nt	nt
O=C(CSc1ccc(Cl)cc1)Nc1cccc(-c2nc3ccccc3[nH]2)c1	-2.3	1.0	-14.4	7.2	16.6	5.0	nt	nt
O=S(=O)(NCCc1ccccc1)c1cnc(Cl)c(Br)c1	1.5	7.4	nt	-0.1	-4.5	9.0	nt	nt
CN(c1ccc(OCC(=O)OCC(=O)Nc2ccc(OC(F)F)cc2)cc1)S(=O)(=O)c1cccs1	1.1	4.8	8.4	-2.1	nt	9.1	nt	nt
CCOc1ccc(-n2cnnn2)cc1S(=O)(=O)NCc1ccccc1	-1.6	-0.3	2.5	15.7*	8.0	-3.4	-1.0	2.1
COc1cc2nc(SCC(N)=O)n(CCC3=CCCCC3)c(=O)c2cc1OC	9.6	6.8	3.2	12.1*	5.4	6.5	8.4*	5.9
COc1ccc(C#Cc2c(-c3ccc(OC)cc3)oc3ccc(-c4ccc(OC)cc4)cc23)cc1	3.0	1.0	6.9	-2.1	nt	3.1	nt	nt
Oc1ccccc1N=Cc1c(O)ccc2oc3c(c12)CCCC3	-16.2	3.6	18.2	14.3*	nt	2.3	8.3*	9.5
SMILES	HTR2A ag	NTR1 agonist	PREPL inh	MC4R ag barr	Lipid droplet	MC4R antagonist	MC4R barr conf	MOR DOR agonist
Cc1ccc(-c2c(C#N)c(N)n3c(nc4ccccc43)c2C#N)cc1	4.5	14.0	2.9	2.8	-26.2	5.8	nt	nt
COc1ccc(C)cc1NC(=O)c1ccc2c(c1)OCO2	-0.8	1.6	-5.1	-1.3	5.4	-4.3	nt	nt
C=CCOc1ccc(C=Nc2ccc(C)c(Cl)c2)c(O)c1	0.0	-0.6	-6.3	-0.1	18.8	10.2	nt	nt
N#C/C(=C\c1cn(CCOc2ccccc2F)c2ccccc12)C(=O)NCc1cccs1	-1.1	1.6	2.4	10.4*	-20.6	10.1	25.7*	7.8
Cc1nn(-c2ccccc2)c(/N=C/c2ccccc2O)c1-c1ccccc1	-6.4	3.9	5.8	1.0	16.3	-0.8	nt	nt
CC(OC(=O)CNC(=O)c1ccc(Cl)cc1)C(=O)NC1CCCCC1C (stereo unspecified)	5.5	-1.3	-8.4	2.0	nt	13.2	nt	nt
CCc1cc(C(=O)Cc2cnn(-c3ccccc3)c2)c(O)cc1O	1.6	10.2	-7.8	22.0*	nt	-7.1	7.7	5.1
O=C(Nc1ccc(F)cc1)c1sc2cc(C(F)(F)F)cnc2c1-c1cccs1	-1.7	2.0	5.3	11.0*	11.8	0.7	6.1	5.7
CCn1c(SCC(=O)NCCc2ccccc2)nc2c([nH]c3ccccc32)c1=O	1.2	1.5	-4.4	-0.2	2.2	-6.0	nt	nt
CC(C)c1ccc(NC(=O)C2CCN(c3ncnc4c3nc3n4CCCCC3)CC2)cc1	1.5	13.7	0.1	27.1*	5.3	24.9	0.8	15.3
COc1cccc(/C=C/C(=O)N(C)CC(=O)Nc2ccc(Cl)c(C(F)(F)F)c2)c1	-6.7	1.4	13.7	12.4*	nt	-2.8	0.7	6.2
COc1ccc(C(=O)[C@@H]2CC[C@](C)(C(=O)O)C2(C)C)cc1	-2.0	-1.0	5.1	0.0	nt	8.2	nt	nt
Cc1nc(NC(=O)c2cccc(-c3cc4ccccc4oc3=O)c2)ccc1Br	2.4	25.1	6.3	24.1*	-6.3	-4.8	16.9*	12.0
COc1ccccc1C(=O)Oc1ccccc1C(=O)Nc1ccccc1	0.2	0.8	-59.3	1.1	-1.8	19.1	nt	nt
C=CCn1c(=NC(=O)c2cc(Cl)sc2Cl)sc2cc(S(N)(=O)=O)ccc21	0.4	0.6	-28.0	13.8*	-5.8	13.8	3.9	2.0
Cc1cccc(C)c1Nc1c(-c2ccccn2)nc2ccccn12	-11.2	1.7	29.7	-1.2	-4.6	16.8	nt	nt
CCCn1c(/N=C/c2c[nH]c3ccccc23)nc2ccccc21	-3.1	9.7	-1.7	11.2*	nt	-3.7	1.2	5.4
CC1CCCCC1NC(=O)COC(=O)c1ccccn1 (stereo unspecified)	-1.4	-2.3	-9.5	-2.8	nt	0.8	nt	nt
CCSc1ccc(C(=O)Nc2cccc(C)n2)cc1[N+](=O)[O-]	0.6	1.3	1.6	36.5*	-2.1	3.6	-2.0	6.8

Compound activity: PubChem, several laboratories
